M4 antag – antagonists of human muscarinic M4 receptor (CHRM4) | AID 624125 | P08173 | hit rate 0.73% among 360,000 | CHO-hM4 cells, ACh EC80, Fluo-8 calcium fluorescence | inhibition, % at 3 µM;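 active = inhibition above its plate's cutoff, the mean inhibition of sample wells plus 3 SD, cut at about 27% in these data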;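 also: 0% = acetylcholine EC80 with DMSO and 100% = DMSO without agonist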
Target sequence (P08173 whole entry, looked up): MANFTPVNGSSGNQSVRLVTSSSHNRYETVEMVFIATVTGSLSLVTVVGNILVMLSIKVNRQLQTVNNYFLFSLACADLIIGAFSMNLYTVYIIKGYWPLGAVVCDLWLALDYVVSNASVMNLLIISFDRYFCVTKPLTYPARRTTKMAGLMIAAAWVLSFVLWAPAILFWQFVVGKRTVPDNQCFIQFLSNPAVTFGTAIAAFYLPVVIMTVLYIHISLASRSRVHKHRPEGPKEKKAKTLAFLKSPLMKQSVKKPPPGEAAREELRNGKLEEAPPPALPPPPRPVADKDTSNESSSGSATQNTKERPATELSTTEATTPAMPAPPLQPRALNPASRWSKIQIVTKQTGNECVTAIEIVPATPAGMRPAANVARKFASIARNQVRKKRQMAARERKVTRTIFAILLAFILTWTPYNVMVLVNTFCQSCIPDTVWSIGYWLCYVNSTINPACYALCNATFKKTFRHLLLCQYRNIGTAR
CHRM5 antagonist – CHRM5 antagonism in calcium assay; CHO-hM5 cells, Fluo-8 calcium fluorescence, ACh EC80; inhibition, % at 3 µM; hit rate 0.59% among 360,000; AID 624040;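 active = inhibition above a per-plate cutoff, the mean of that plate's test compounds plus 3 SD, cut at about 27% in these data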;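 also: 0% = acetylcholine EC80 with DMSO and 100% = DMSO without agonist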
CHRM4 agonist – agonists of human muscarinic M4 receptor (CHRM4). activation, % at 3 µM. CHO-K1 hM4/Gqi5, Fluo-8 calcium fluorescence; vehicle 0%, full acetylcholine response 100%. AID 624127. hit rate 0.14% among 360,000. P08173;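 active = activation above the run mean over all test wells plus 3 SD, cut at about 32% in these data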;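 also: peak over basal fluorescence ratio per well then scaled between controls; 0% = DMSO wells and 100% = acetylcholine at EC100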
CHRM4 PAM – CHRM4 positive allosteric modulation; activation, % at 3 µM; CHO-K1 hM4/Gqi5, Fluo-8 calcium fluorescence, ACh EC20; 0% = ACh EC20, 100% = maximal ACh; P08173; hit rate 0.4% among 360,000;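 active = activation above its plate's cutoff, the mean activation of sample wells plus 3 SD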
M5 ag – agonists of human muscarinic M5 receptor (CHRM5). P08912. CHO-K1 hM5 cells, Fluo-8 calcium fluorescence; 0% DMSO wells, 100% maximal acetylcholine response. activation, % at 3 µM. hit rate 0.19% among 360,000;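 active = activation above the run's mean over test compounds plus 3 SD, cut at about 23% in these data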;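 also: signal is peak over basal fluorescence ratio across the kinetic read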
CHRM5 PAM – potentiates acetylcholine response at human M5 receptor | P08912 | CHO-K1 hM5, Fluo-8 calcium, ACh EC20 PAM; 0% = ACh EC20, 100% = ACh EC100 | activation, % at 3 µM | hit rate 0.3% among 360,000;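 active = activation above the run cutoff, the mean activation of all test compounds plus 3 SD, cut at about 18% in these data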
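Test system: CHO-K1 hM5 cells / Doses: single-point, 3 µM nominal / Times: Post-acetylcholine fluorescence recording 140 s / Technique: Fluo-8 calcium fluorescence / Measure: Max/basal fluorescence ratio as % of EC20–EC100 ACh window / Benchmarks: low control EC20 acetylcholine (0%), high control EC100 acetylcholine (100%) / Replicates: one well per compound, no replicates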
* = called active by the depositor. The list is not random: actives were taken first. Their share in the collection is about 1.8%.

SMILES	M4 antag	CHRM5 antagonist	CHRM4 agonist	CHRM4 PAM	M5 ag	CHRM5 PAM
Cc1ccc2c(c1)NC(=O)[C@@]1(C)[C@@H](c3ccccc3)[C@H]3COc4ccccc4[C@@H]3N1C2=O	6	0	1	-9	-1	-1
CN1CCN(c2ncccc2S(=O)(=O)N2CCCCC2)CC1	69*	99*	0	-14	-11	-15
Cc1ccccc1CSc1nnc(-c2ccncc2)o1	1	2	1	-1	-2	-4
O=C(NC(c1ccc(Cl)cc1)c1ccccn1)C1CCN(CCOc2ccc(Cl)cc2Cl)CC1 (stereo unspecified)	-11	-7	28	-6	0	-3
Cc1cc(C)c(OCC(=O)Nc2ccccc2N2CCCCC2)c(C)c1	-22	5	5	6	1	-2
O=C1NC2(CCCCCC2)C(=O)N1Cc1c(F)cccc1Cl	31*	7	2	-14	-5	-3
CCCNS(=O)(=O)c1ccc(CCC(=O)Nc2cc(Cl)ccc2Oc2ccccc2)cc1	43*	29*	9	-20	0	-19
Cc1ccc(CNC(=O)c2cc(C)nn2-c2ccccc2)cc1	7	-3	1	-19	-2	8
O=C(COC(=O)CCSc1ccc(F)cc1)NCc1ccc(F)cc1	-6	-2	1	4	-2	2
CC1(c2ccc(OC(F)F)cc2)NC(=O)N(CC(=O)NC2CCCCC2)C1=O (stereo unspecified)	-8	8	7	17	5	-7
C#CCOC(=O)CCCC(=O)NCCCCCCCC	-12	0	1	12	9	27*
CC(=O)C[C@H](O)CC(=O)[C@H]1OC(=O)CC/C=C\Cc2ccccc21	-3	-7	2	25*	4	6
NC(=O)CCCn1c(C(=O)c2cc(Cl)c(N)c(Cl)c2)c2ccc(C(F)(F)F)cc2[n+]1[O-]	-9	12	7	9	3	-2
Cc1ccc(C2(C)NC(=O)N(CC(=O)Nc3cc(S(=O)(=O)N(C)C)ccc3C)C2=O)cc1 (stereo unspecified)	1	4	1	-2	-1	3
CN(C)C(CNC(=O)c1ccc2nccnc2c1)c1ccco1 (stereo unspecified)	-2	11	1	-2	-3	8
N=C1C(c2ccccc2)=C(O)CN1CCO	-8	-10	4	17*	2	7
CC(C)c1cc(C(=O)Nc2cc(Br)ccc2O)no1	4	34*	1	-8	-4	-14
CC(=O)Nc1ccc(S(=O)(=O)n2cnc(C)c2)cc1	4	7	0	19	-1	5
COc1cccc2cc(-c3ccccc3)oc12	-8	16	-1	4	-4	-7
O=C(COc1ccccc1)N/N=C/c1ccc(O[C@@H]2O[C@H](CO)[C@@H](O)[C@H](O)[C@H]2O)cc1	-3	-10	1	-2	2	3
C#CC[N+]1(CC#Cc2ccccc2)CCCC1	2	0	1	-5	-7	-13
O=C(CN1CCCCC1)NC(=O)NC1CCCCC1	12	55*	1	0	-5	-17
CSc1ccccc1NC(=O)CSCc1nc2sc(C)c(C)c2c(=O)[nH]1	8	-4	1	-2	2	4
O=C(Cn1nnc(-c2ccc([N+](=O)[O-])cc2)n1)NNC(=O)c1ccccc1	15	31*	2	-2	-4	-7
Cc1ccc(NC(=O)CCNC(=O)c2ccco2)cc1F	4	13	0	3	-2	-1
SMILES	M4 antag	CHRM5 antagonist	CHRM4 agonist	CHRM4 PAM	M5 ag	CHRM5 PAM
COc1cc(OC)c(OC)cc1CNC(=O)c1cc(S(=O)(=O)N2CCOCC2)ccc1F	4	4	3	6	2	-2
CCn1cc([N+](=O)[O-])c(C(=O)N2CCCCCC2)n1	-12	-5	0	1	-6	1
O=C(C[n+]1ccccc1)N1c2ccccc2Sc2ccccc21	99*	98*	1	-27	-10	-18
COc1ccc(CN(C)C(C)C(=O)Nc2ccc(S(=O)(=O)N3CCCCC3)cc2)c(OC)c1 (stereo unspecified)	26*	4	5	-12	-5	-25
COCCn1c(=O)[nH]c2cc(C(=O)NC(C)C)ccc2c1=O	-7	1	0	20*	-5	24*
COCCNC(=S)N1CCN(c2cccc(C)c2C)CC1	7	28*	16	-5	1	-17
O=C(Cn1cnc2c(nnn2Cc2ccccc2)c1=O)c1ccccc1	-22	0	5	18*	2	-4
CC1CCCN(S(=O)(=O)c2ccc3c(c2)c(=O)nc2ccccn23)C1 (stereo unspecified)	-13	-2	0	1	-5	-1
Cc1ccc(C)c(OCC(=O)N(Cc2ccccc2)c2c(N)n(Cc3ccccc3)c(=O)[nH]c2=O)c1	2	-9	1	7	5	5
CN(C(=O)CN1C(=O)S/C(=C\c2ccccc2)C1=O)C1CCS(=O)(=O)C1 (stereo unspecified)	-1	-1	1	6	0	4
CC(=O)C1=C(C)NC(SCC(=O)c2ccc(F)cc2)=C(C#N)C1c1ccco1 (stereo unspecified)	-3	8	12	18*	0	-6
N#Cc1c(Cl)nc(N/N=C/c2ccccc2)c(Cl)c1Cl	6	-4	0	4	0	0
O=C1CCCCN1CCCC(=O)N1CCCC(Nc2ccccc2)C1 (stereo unspecified)	3	3	1	5	8	27*
COc1ccc2nc(NC(=O)CN3C(=O)NC4(CCCCC4)C3=O)sc2c1	17	19	3	5	-1	-3
C[C@H](CO)N1C[C@H](C)[C@@H](CN(C)C(=O)NC2CCCCC2)Oc2ccc(NC(=O)CCC(F)(F)F)cc2C1=O	0	-1	2	24*	2	7
